# Yeast superoxide: lowers age-related superoxide in aged yeast cells; S. cerevisiae aged cells, superoxide DHE fluorescence; stronger effect = lower value; superoxide response (% of plate mean), % at 10 µM; hit rate 0.18% among 330,000;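 active means superoxide response under a set limit, about three screen SD below normal, cut at about 65% in these data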;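 further: yeast aged for seven days with compound at 30 °C before DHE staining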
# Cneo AK release: causes C. neoformans cell lysis; adenylate kinase release luminescence, 4 h; normalised: neutral wells 0, clomiphene wells 100; lysis activity, % at 15 µM; hit rate 0.2% among 360,000; AID 651654;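 active means mean lysis activity across replicates of at least 80%, whatever share of replicates individually reach that level; inactive means mean lysis activity below 80%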
#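 Signal: Adenylate kinase release luminescence | Assay system: Log-phase Cryptococcus neoformans yeast cells | Input: Cells at 5 × 10^6 per mL | Buffer or medium: Fresh YPD growth medium | Compound: Single dose | Schedule: Static 4 h at 37 °C with compound, 1 h detection | Controls: Clomiphene | Read-out: Luminescence rise reflecting yeast cell lysis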
# PglD inh: inhibitors of Campylobacter jejuni PglD acetyltransferase; purified PglD enzyme, DTNB colorimetric CoA detection; hit rate 0.098% among 360,000; inhibition, % at 12.5 µM; in the data active means inhibition above about 16%, passing the limit was not always enough
# Mot1-301 SUMO: blocks SUMOylation pathway, rescuing yeast Mot1-301 growth. S. cerevisiae Mot1-301 growth rescue, ATP luminescence, 38.5C; percent above DMSO median, 100 means doubled. AID 2716. growth rescue, % at 18.8 µM. hit rate 1% among 320,000;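 active means every valid replicate shows activation above 250% relative to neutral control wells; inactive means the rest, any valid replicate at or below 250%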
# Ecoli rRNA inh: selective bacterial rRNA inhibition in E. coli; AID 720706; GFP signal change (wild-type ribosome), % (test concentration not listed); E. coli WT GFP vs humanized-ribosome RFP mutants, fluorescence, 24 h; stronger effect = lower value; DMSO median 0, no signal -100; hit rate 1.6% among 350,000;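 active means significant combined selectivity score with lowered wild-type GFP, culture density cut under 30%, mutant RFP and density less affected; inactive means any of these conditions unmet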
# CR mimetic CP: confirmation of caloric restriction mimetics inhibiting yeast age-related superoxide | shares compounds with Yeast superoxide | S. cerevisiae aging, superoxide DHE fluorescence; stronger effect = lower value | superoxide response (% of plate), % at 10 µM | hit rate 1% among 850 | AID 434994;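 active means superoxide signal below 65% of the plate average of sample wells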;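 further: cells aged with compound for 7 days at 30 degrees C before staining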
# DHE counter: DHE fluorescence interference, counter-screen artifact; shares compounds with Yeast superoxide; S. cerevisiae BY4741, flow cytometry; stronger effect = lower value; fluorescence response, % at 10 µM; 850 tested, under 10 active;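 active means fluorescence response below 15%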;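 further: lower means stronger quenching of DHE signal or ROS scavenging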
# Hits are given with their value; - = inactive; . = no result shown. Rows were chosen to be rich in hits. Some 2.2% of all compounds tested hit in one or more screens of this group.
SMILES,Yeast superoxide,Cneo AK release,PglD inh,Mot1-301 SUMO,Ecoli rRNA inh,others
C[C@]12CCC3C(CC[C@H]4C[C@@H](O)CC[C@]34C)C1CC[C@@]2(O)C(F)(F)F (stereo partly specified),-,-,-,-,-,CR mimetic CP=-;DHE counter=-
C[C@@H]1CN([C@H](C)CO)C(=O)c2c(c3ccccc3n2C)-c2ccccc2CO[C@@H]1CN(C)C(=O)Oc1ccccc1,.,.,.,.,-,
CCCCCCC(=O)c1c(O)n(-c2ccccc2OC)c(=O)[nH]c1=O (tested in a mixture with another compound),-,-,-,-,-,
CN(C)CC#CCn1c2ccccc2c2ccccc21,-,-,-,-,-,CR mimetic CP=-;DHE counter=-
CN1[C@@H]2CN(CC3CC3)C[C@H]1C2c1ccc(Br)cc1 (stereo partly specified),.,.,.,.,-,
C[C@]12CC[C@@H](O)C[C@@H]1CC[C@@H]1[C@@H]2CC[C@]2(C)[C@@H](O)CC[C@@H]12,-,-,-,-,.,
CC(=O)N1C[C@@H]2C(c3ccccc3)[C@H](C1)N2C (stereo partly specified),.,.,.,.,-,
C[C@]12CCC3C(CCC4=C/C(=N/OCC(=O)NC(CCC(=O)O)C(=O)O)CC[C@@]43C)C1CCC2O (stereo partly specified),58.0,-,-,-,-,CR mimetic CP=-;DHE counter=-
COc1ccccc1-n1c(Cc2ccccc2)nc2ccccc2c1=O,-,-,-,-,-22.4,
O=C1Nc2ccc(Br)cc2C(c2ccccc2Cl)=NC1O (stereo unspecified),-,-,-,574.0,.,
Cc1cc(OC(=O)N(C)C)nc(SCc2c(Cl)cccc2Cl)n1,-,.,.,-,-18.5,
COc1cccc(N2CCN(Cc3cccc(Cl)c3)CC2)c1,-,.,.,-,-24.2,
Fc1cccc(CN2CCN(c3ccc(Cl)cc3)CC2)c1,-,-,-,-,-,
Cn1c(O)c(C(=Nc2ccc(F)cc2)c2ccccc2Cl)c(=O)n(C)c1=O,61.9,.,.,-,-,CR mimetic CP=-;DHE counter=-
CC1CCCN(c2ccc(C(=O)N3CCC4(CC3)OCCO4)cc2[N+](=O)[O-])C1 (stereo unspecified),-,-,-,-,-29.5,
O=C(Cc1ccccn1)N1CCCCN2[C@H](CO)[C@H](c3ccc(Br)cc3)[C@H]2C1,.,-,-,.,-,
CC1N=C(c2ccccc2Cl)c2cc(Br)ccc2NC1=O (stereo unspecified),-,.,.,-,-,
C[C@]12CC(=O)CC1CCC1C2CC[C@@]2(C)C1CC[C@@H]2O (stereo partly specified),-,-,-,-,-,
COCC(=O)N1[C@@H]2c3ccc(C4=CCCC4)c(=O)n3C[C@H]1[C@H](CO)[C@H]2C(=O)OC,.,-,-,.,-,
O=Cc1cn(Cc2cccc([N+](=O)[O-])c2)c2ccccc12,-,.,.,-,-21.4,
COc1ccccc1N1CCN(Cc2ccc(Br)cc2)CC1,-,-,-,-,-28.0,
C[C@]12CC[C@H](O)C[C@@H]1CC[C@@H]1[C@@H]2CC[C@]2(C)[C@@H](C(=O)O)C[C@@H]12,-,-,-,-,-,
Oc1ccc(/C=N/NP(=S)(c2ccccc2)c2ccccc2)cc1O,-,-,-,-,-20.8,
O=Cc1cn(Cc2c(F)cccc2Cl)c2ccccc12,-,-,-,-,-27.0,
Cc1nc(-c2cccc(CN(C)C(=O)Oc3ccc([N+](=O)[O-])cc3)c2)no1,.,.,.,.,-19.1,
SMILES,Yeast superoxide,Cneo AK release,PglD inh,Mot1-301 SUMO,Ecoli rRNA inh,others
O=C(O)[C@@H]1[C@@H](CO)[C@@H]2Cn3c(ccc(-c4cccnc4)c3=O)[C@H]1N2S(=O)(=O)c1ccccc1F,.,-,-,.,-,
CC(C)NC(=O)N1CC2C(c3ccccc3)C(C1)N2C (stereo unspecified),.,.,.,.,-,
C[C@]12CCC3C(CC[C@@H]4CC(=O)CC[C@]34C)C1CC[C@@H]2O (stereo partly specified),54.3,-,-,-,-,CR mimetic CP=-;DHE counter=-
COC(=O)[C@@H]1[C@@H](CO)[C@@H]2Cn3c(ccc(C4=CCCCC4)c3=O)[C@H]1N2C(=O)CC1CC1,.,-,-,.,-,
COc1cccc(C2CCN(C)C2)c1 (stereo unspecified),.,-,-,.,-,
COc1cccc(CC(=O)N2CCN(Cc3cccc(Cl)c3)CC2)c1,-,-,-,-,-,
CCCCCCC(=O)c1c(O)n(-c2ccc(OC)cc2)c(=O)[nH]c1=O (tested in a mixture with another compound),-,.,.,-,-20.1,
C[C@]12CCC3C(CC[C@H]4C[C@@H](O)CC[C@]34C)C1C[C@@H](O)[C@]2(C)O (stereo partly specified),-,-,-,-,-,CR mimetic CP=-;DHE counter=-
COC(=O)[C@@H]1[C@@H](CO)[C@@H]2Cn3c(ccc(C4=CCCCC4)c3=O)[C@H]1N2Cc1ccccc1OC,.,.,.,.,-,
C[C@]12CCC3C(CC[C@H]4C[C@@H](O)CC[C@]34C)C1C[C@@H](O)C2=O (stereo partly specified),-,-,-,-,-23.3,
C[C@H]1CN([C@@H](C)CO)C(=O)CCCn2nncc2CO[C@@H]1CN(C)C(=O)Oc1ccc2ccccc2c1,.,-,-,.,-,
CC(C)NC(=O)N1C[C@@H]2N[C@H](C1)C2c1ccccc1 (stereo partly specified),.,.,.,.,-,
COc1cccc(N2CCN(Cc3ccc(Cl)cc3)CC2)c1,-,-,-,-,-33.4,
C[C@]12CCC(=O)CC1CCC1C2CC[C@]2(C)C(OC(=O)CCC(=O)O)CCC12 (stereo partly specified),64.4,-,-,-,-,CR mimetic CP=-;DHE counter=-
Cn1c(=O)[nH]c2nncnc2c1=O,59.5,.,.,-,-,
C[C@]12CC[C@H](O)CC1C(=O)CC1C2CC[C@@]2(C)C1CC[C@@H]2O (stereo partly specified),-,.,.,-,-,CR mimetic CP=-;DHE counter=-
CN(C)CC#CCC(O)(c1ccccc1)C1CCCC1 (stereo unspecified),-,-,-,-,.,
COc1ccc(-n2c(-c3ccc(C)cc3)nc3ccccc3c2=O)cc1,-,.,.,-,-26.8,
COc1ccc(SCC2CN(C)CCC2c2ccc(F)cc2)cc1 (stereo unspecified),-,.,.,-,-33.5,
COC(=O)[C@H]1[C@H](CO)[C@H]2Cn3c(ccc(-c4ccccc4)c3=O)[C@@H]1N2CC1CCOCC1,.,-,-,.,-,
COc1ccc(C#Cc2ccc([C@@H]3[C@H]4CN(C(=O)Cc5ccncc5)CCCCN4[C@H]3CO)cc2)cc1,.,-,-,.,-,
C[C@]12CCC(=O)C[C@@H]1CC[C@@H]1[C@@H]2CC[C@]2(C)[C@@H](O)CC[C@@H]12,54.3,-,-,.,-,CR mimetic CP=-;DHE counter=-

# Screens as filed in PubChem.
